Data reported in ChEMBL document CHEMBL1142547, “Synthesis and antiviral activity of novel pyrazole derivatives containing oxime esters group” (Bioorg Med Chem, 2008).
Activity calls are given as the source filed them. No cut-off for these calls is given here.

Legend:
Tobacco mosaic virus [1] = test: Antiviral activity against TMV assessed as viral inactivation effect at 500 mg/L; type: functional
Outline: (§1)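 TMV purified by Gooding's method. Protective, inactivating and curative effects tested on tobacco in vivo by Li's method at 500 mg/L. Ningnanmycin served as the reference control. Each experiment used three replicates and was run three times. Data were analysed by one-way ANOVA with LSD mean separation.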

Tobacco mosaic virus [2] = test: Antiviral activity against TMV assessed as viral disease curative effect at 500 mg/L; type: functional; outline: as §1
Tobacco mosaic virus [3] = test: Antiviral activity against TMV assessed as protection effect against viral infection at 500 mg/L; type: functional, organism-based; outline: as §1
Nicotiana tabacum [4] = test: Increase in PR-5 gene expression in TMV-infected tobacco leaf assessed as gene expression ratio on day 5 by RT-PCR; type: functional
Outline: (§2)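 Real-time PCR used gene-specific primers, with β-actin as the reference, and included a 40–95 °C melt curve. Expression ratio was calculated by ΔΔCT against a calibrator over days 1–7 after TMV inoculation. Mean ± SD, n = 4, triplicate sets.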

Nicotiana tabacum [5] = test: Increase in PR-1a gene expression in TMV-infected tobacco leaf assessed as gene expression ratio on day 5 by RT-PCR; type: functional; outline: as §2
Nicotiana tabacum [6] = test: Increase in superoxide dismutase level in TMV-infected tobacco at 500 ug/mL after 1 day by Beauchamp's method; type: functional, organism-based
Outline: (§3)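 Nicotiana tabacum inoculated with TMV was treated at 500 μg/mL, and leaves were sampled at 1, 3, 5 and 7 days. Leaves were homogenized on ice in 5 mM 2-mercaptoethanol–boric acid buffer, pH 8.8, then centrifuged. The supernatant was assayed for PAL (He), POD (Polle) or SOD (Beauchamp). Water and TMV-only treatments were the controls. Means ± SD, n = 3, one-way ANOVA.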

Nicotiana tabacum [7] = test: Increase in peroxidase enzyme level in TMV-infected tobacco at 500 ug/mL after 7 days by Polle's method; type: functional; outline: as §3
Nicotiana tabacum [8] = test: Increase in peroxidase enzyme level in TMV-infected tobacco at 500 ug/mL after 1 day by Polle's method; type: functional, organism-based; outline: as §3
Nicotiana tabacum [9] = test: […] in phenylalanine ammonia lyase level in TMV-infected tobacco at 500 ug/mL up to 7 days by He's method; type: functional, organism-based; outline: as §3
Nicotiana tabacum [10] = test: Increase in superoxide dismutase level in TMV-infected tobacco at 500 ug/mL after 7 days by Beauchamp's method; type: functional; outline: as §3

| SMILES | Activity (Tobacco mosaic virus [1]) | Activity (Tobacco mosaic virus [2]) | Activity (Tobacco mosaic virus [3]) | further results |
| --- | --- | --- | --- | --- |
| CCCCCC(=O)O/N=C/C1C(C)=NN(c2ccc(C)cc2)C1Sc1ccc(F)cc1 (stereo not given) | 61.5% | 30% | 40.9% | – |
| CCCCCC(=O)O/N=C/C1C(C)=NN(c2ccccc2)C1Sc1ccc(F)cc1 (stereo not given) | 67.8% | 40.2% | 28.9% | – |
| C/C=C/C=C/C(=O)O/N=C/C1C(C)=NN(c2ccc(C)cc2)C1Sc1ccc(F)cc1 (stereo not given) | 80.2% | 46.4% | 26% | – |
| CC(=O)O/N=C/C1C(C)=NN(c2ccccc2)C1Sc1ccc(F)cc1 (stereo not given) | 81.4% | 40.4% | 36.7% | – |
| CC1=NN(c2ccccc2)C(Sc2ccc(F)cc2)C1/C=N/OC(=O)c1ccccc1 (stereo not given) | 55% | 34.9% | 28.8% | – |
| CCCC(=O)O/N=C/C1C(C)=NN(c2ccccc2)C1Sc1ccc(F)cc1 (stereo not given) | 79.9% | 34% | 25.9% | – |
| CC1=NN(c2ccc(Cl)cc2)C(Sc2ccc(F)cc2)C1/C=N/OC(=O)c1ccccc1 (stereo not given) | 63.8% | 47.7% | 35% | – |
| CNCC(=O)N[C@@H](CO)C(=O)N[C@H]1[C@H](O)[C@@H](O)[C@H](n2ccc(N)nc2=O)O[C@@H]1C(N)=O [NINGNANMYCIN] | 97% | 56% | – | Ratio (Nicotiana tabacum [4]): 17.9; Ratio (Nicotiana tabacum [5]): 13.8 |
| COc1ccc(SC2C(/C=N/OC(=O)c3ccccc3)C(C)=NN2c2ccc(Cl)cc2)cc1 (stereo not given) | 56.8% | 35% | 27.6% | – |
| C/C=C/C=C/C(=O)O/N=C/C1C(C)=NN(c2ccc(Cl)cc2)C1Sc1ccc(F)cc1 (stereo not given) | 82.9% | 60% | 28.3% | – |
| CC1=NN(c2ccc(C)cc2)C(Sc2ccc(F)cc2)C1/C=N/OC(=O)c1ccccc1 (stereo not given) | 69.2% | 50% | 48.4% | – |
| C/C=C/C=C/C(=O)O/N=C/C1C(C)=NN(c2ccc(Cl)cc2)C1Sc1ccc(C)cc1 (stereo not given) | 68.9% | 38.9% | 50% | – |
| CCCCCC(=O)O/N=C/C1C(C)=NN(c2ccc(Cl)cc2)C1Sc1ccc(F)cc1 (stereo not given) | 85.6% | 62% | 31% | Activity (Nicotiana tabacum [6]): Active; Activity (Nicotiana tabacum [7]): 40 EU/mg; Activity (Nicotiana tabacum [8]): Active; Activity (Nicotiana tabacum [9]): Active; Activity (Nicotiana tabacum [4]): inactive; Ratio (Nicotiana tabacum [5]): 26.6; Activity (Nicotiana tabacum [10]): 40 EU/mg |
| CC1=NN(c2cccc(Cl)c2)C(Sc2ccc(F)cc2)C1/C=N/OC(=O)c1ccccc1 (stereo not given) | 55% | 30.2% | 41% | – |
